Data on 12 molecules can be found in paper PMC8451076 (International Journal of Nanomedicine, 2021).

For data set [1] the following is noted: cited from earlier work; for oral bioavailability: purified constituents of TCMs.
The next data set deals with Caco-2 cells. Kind of data set: Uptake of BBR in Caco-2 cells with endocytosis inhibitors. The format is cell-based, human. Conditions: Nnps containing 10 μg/mL BBR, 4 h, indomethacin 100 μg/mL, chlorpromazine 10 μg/mL, cytochalasin D 5 μM.
The nature of data set [2]: Solubility of BBR in supersaturated aqueous solutions. The format is physicochemical. Conditions: water, thermodynamic from solid. An outline of the steps: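 Supersaturated aqueous preparations, each at 10 mg/mL BBR, were sonicated 1 h and centrifuged at 16,000 rpm for 10 min. BBR in the supernatant was quantified by LC-MS. n = 6.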
The format of data set [3] is physicochemical. In outline:
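Test material containing 10 mg BBR was enclosed in a blank capsule and run in a rotating-basket tester at 50 rpm and 37 ± 0.5°C. Medium was 900 mL HCl buffer (2.0 g NaCl, pH 1.2; sampled 5–90 min) or 0.2 M sodium phosphate (pH 6.8; sampled 2.5 min–6 h). Samples were 0.22-μm filtered and centrifuged, then BBR was quantified by LC-MS. n = 6.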

Data set [4] in a line: Transportation of BBR across MDCK-MDR1 cell monolayer. In kind it is in vitro ADME, canine. Particulars: dog. An outline of the steps: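 MDCK-MDR1 cells were grown in DMEM/10% FBS/15 mM HEPES and seeded on polycarbonate Transwells (2×10^5 cells/mL) until TEER exceeded 500 Ω·cm2. Cells were equilibrated 20 min in HBSS (pH 7.2). BBR (final 10 μg/mL) was added apical or basolateral, and both sides were sampled after 2 or 4 h for LC-MS/MS. Papp = ΔQ/(Δt·A·C0), with A 0.33 cm2.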

Data set [5] can be described thus: Metabolism stability of BBR in intestinal S9. The format is in vitro ADME. Particulars: mouse, intestinal S9, pH 7.4. An outline of the steps:
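Mouse intestinal S9 (2 mg/mL) plus test material (BBR final 10 μg/mL) in 50 mM Tris-HCl pH 7.4 was preincubated 5 min at 37°C, then started with NADPH (1 mg/mL). After 0.5 or 1 h, reactions were stopped with equal-volume chilled methanol containing carbamazepine internal standard and centrifuged. Residual BBR and demethylberberine were measured by LC-MS/MS.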

Structures can show the parent of a compound that is named as a salt. Where two headings read alike, the source gives them in different places.

Turning to `CC(C)=CCC[C@](C)(O[C@@H]1O[C@H](CO[C@@H]2OC[C@@H](O)[C@H](O)[C@H]2O)[C@@H](O)[C@H](O)[C@H]1O)[C@H]1CC[C@]2(C)[C@@H]1[C@H](O)C[C@@H]1[C@@]3(C)CC[C@H](O[C@@H]4O[C@H](CO)[C@@H](O)[C@H](O)[C@H]4O[C@@H]4O[C@H](CO)[C@@H](O)[C@H](O)[C@H]4O)C(C)(C)[C@@H]3CC[C@]12C` [Rb3, ginsenoside Rb3], in data set [1], the oral bioavailability result was “less than 5%”. Take `COc1cc(/C=C/C(=O)CC(=O)/C=C/c2ccc(O)c(OC)c2)ccc1O` [curcumin]: the oral bioavailability result in data set [1] was “less than 5%”. For `Cc1coc2c1C(=O)C(=O)c1c-2ccc2c1CCCC2(C)C` [tanshinone IIA], the oral bioavailability result in data set [1] was “less than 5%”. `CC1(C)[C@@H](O[C@H]2O[C@H](C(=O)O)[C@@H](O)[C@H](O)[C@H]2O[C@@H]2O[C@H](C(=O)O)[C@@H](O)[C@H](O)[C@H]2O)CC[C@]2(C)[C@H]3C(=O)C=C4[C@@H]5C[C@@](C)(C(=O)O)CC[C@]5(C)CC[C@@]4(C)[C@]3(C)CC[C@@H]12` [glycyrrhizin]: the oral bioavailability result in data set [1] was “less than 5%”. As for `C=C1[C@@H](C)[C@H]2[C@H](Cc3ccccc3)NC(=O)[C@]23[C@H](OC(C)=O)/C=C/[C@@](C)(O)C(=O)[C@@H](C)C/C=C/[C@H]3[C@@H]1O` [cytochalasin D], the “effect of endocytosis inhibitor on uptake of BBR carried by the Nnps” value in the data set with Caco-2 cells was “promoted the uptake”. On to `O=C(O)[C@H]1O[C@@H](Oc2cc3oc(-c4ccccc4)cc(=O)c3c(O)c2O)[C@H](O)[C@@H](O)[C@@H]1O` [baicalin], for which the oral bioavailability result in data set [1] is “less than 5%”. For `CC(C)=CCC[C@](C)(O[C@@H]1O[C@H](CO[C@@H]2OC[C@H](O)[C@H](O)[C@H]2O)[C@@H](O)[C@H](O)[C@H]1O)[C@H]1CC[C@]2(C)[C@@H]1[C@H](O)C[C@@H]1[C@@]3(C)CC[C@H](O[C@@H]4O[C@H](CO)[C@@H](O)[C@H](O)[C@H]4O[C@@H]4O[C@H](CO)[C@@H](O)[C@H](O)[C@H]4O)C(C)(C)[C@@H]3CC[C@]12C` [Rb2, ginsenoside Rb2], the oral bioavailability result in data set [1] was “less than 5%”.

`CC(C)=CCC[C@](C)(O[C@@H]1O[C@H](CO[C@@H]2O[C@H](CO)[C@@H](O)[C@H](O)[C@H]2O)[C@@H](O)[C@H](O)[C@H]1O)[C@H]1CC[C@]2(C)[C@@H]1[C@H](O)C[C@@H]1[C@@]3(C)CC[C@H](O[C@@H]4O[C@H](CO)[C@@H](O)[C@H](O)[C@H]4O[C@@H]4O[C@H](CO)[C@@H](O)[C@H](O)[C@H]4O)C(C)(C)[C@@H]3CC[C@]12C` [ginsenoside Rb1]: in data set [1], the oral bioavailability entry is “less than 5%”. In the case of `COc1ccc2c(c1)c(CC(=O)O)c(C)n2C(=O)c1ccc(Cl)cc1` [Indomethacin, indomethacin], the “effect of endocytosis inhibitor on uptake of BBR carried by the Nnps” value in the data set with Caco-2 cells is recorded as “significantly reduced”. Same read-out and setting: for `CN(C)CCCN1c2ccccc2Sc2ccc(Cl)cc21` [Chlorpromazine, chlorpromazine] the value was “promoted the uptake”.

On to `COc1ccc2cc3[n+](cc2c1OC)CCc1cc2c(cc1-3)OCO2` [BBR, berberine hydrochloride], for which the solubility at 1 h in data set [2] is around 3700 µg/mL. The “dissolution rate of BBR” value is given as 7.5% in data set [3] (artificial gastric juice (pH 1.2), 15 min); 35.3% in data set [3] (artificial gastric juice (pH 1.2), end point); 1.8% in data set [3] (artificial intestinal juice (pH 6.8), 15 min); 60.9% in data set [3] (artificial intestinal juice (pH 6.8), end point 6 h). In addition, the Papp at 10 μg/mL in data set [4] is below 1 ×10⁻⁶ cm/s. The molecule further had a half-life at 10 μg/mL in data set [5] of 2.48 h. Also, the “bioavailability of oral BBR” value in data set [1] (oral) is 0.36%. Moreover, the “fraction of BBR excreted directly with feces after oral administration” value in data set [1] (oral) is listed as “approximately 56%”. Also, the “intestinal elimination of the oral dose” value in data set [1] (oral) is reported as 43.5%. Besides, the oral bioavailability entry in data set [1] was “less than 5%”. For the molecule `CC(C)(O)[C@@H]1CC[C@](C)([C@H]2[C@@H](O)C[C@@]3(C)[C@@H]4C[C@H](O[C@@H]5O[C@H](CO)[C@@H](O)[C@H](O)[C@H]5O)[C@H]5C(C)(C)[C@@H](O[C@@H]6OC[C@@H](O)[C@H](O)[C@H]6O)CC[C@@]56C[C@@]46CC[C@]23C)O1` [astragaloside IV], the oral bioavailability entry in data set [1] is “less than 5%”.
